# Experimental data published in ChEMBL document CHEMBL1122055, “DL-threo-beta-Fluoroaspartate and DL-threo-beta-fluoroasparagine: selective cytotoxic agents for mammalian cells in culture” (J Med Chem, 1982).
# “And” between values parts separate entries of the source, which are not always exact repeats. Equal entries are not always repeated.
# How the values were obtained:
# 7800C1 cell line [1] = test: Tested for its cytotoxic effect on the growth of the cell strain 7800C1 (1 x 10e 4 (MEM)) at 2 ug/mL dose; assay type: functional, Rattus norvegicus
# How it was run: (§1)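 Cells plated in 35-mm dishes at the stated density and medium (F 10+: Ham's F10 + 15% horse serum + 2.5% fetal calf serum; MEM+: Eagle's MEM + 5% horse + 5% fetal calf serum), grown 3 days. All strains then switched to F 10+ before treatment and incubated 4 days. Growth read as total cell protein per dish (Lowry, bovine albumin standard). Single determinations; experiment repeated twice.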
# 7800C1 cell line [2] = test: Tested for its cytotoxic effect on the growth of the cell strain 7800C1 (1 x 10e 4 (MEM)) at 20 ug/mL dose; assay type: functional, Rattus norvegicus; how it was run: as §1
# 7800C1 cell line [3] = test: Tested for its cytotoxic effect on the growth of the cell strain 7800C1 (1 x 10e 4 (MEM)) at 5 ug/mL dose; assay type: functional, Rattus norvegicus; how it was run: as §1
# 7800C1 cell line [4] = test: Tested for its cytotoxic effect on the growth of the cell strain 7800C1 (1 x 10e 4 (MEM)) at 10 ug/mL dose; assay type: functional, Rattus norvegicus; how it was run: as §1
# GH4-C1 [5] = test: Tested for its cytotoxic effect on the growth of the cell strain GH4C1 (8 x 10e 4 (F 10+)) at 10 ug/mL dose; assay type: functional, Rattus norvegicus; how it was run: as §1
# GH3 [6] = test: Tested for its cytotoxic effect on the growth of the cell strain GH3 (2 x 10e 4 (F 10+)) at 10 ug/mL dose; assay type: functional, Rattus norvegicus; how it was run: as §1
# GH3 [7] = test: Tested for its cytotoxic effect on the growth of the cell strain GH3 (2 x 10e 4 (F 10+)) at 2 ug/mL dose; assay type: functional, Rattus norvegicus; how it was run: as §1
# GH3 [8] = test: Tested for its cytotoxic effect on the growth of the cell strain GH3 (2 x 10e 4 (F 10+)) at 5 ug/mL dose; assay type: functional, Rattus norvegicus; how it was run: as §1
# GH3 [9] = test: Tested for its cytotoxic effect on the growth of the cell strain GH3 (2 x 10e 4 (F 10+)) at 75 ug/mL dose; assay type: functional, Rattus norvegicus; how it was run: as §1
# GH4-C1 [10] = test: Tested for its cytotoxic effect on the growth of the cell strain GH4C1 (8 x 10e 4 (F 10+)) at 2 ug/mL dose; assay type: functional, Rattus norvegicus; how it was run: as §1
# GH4-C1 [11] = test: Tested for its cytotoxic effect on the growth of the cell strain GH4C1 (8 x 10e 4 (F 10+)) at 20 ug/mL dose; assay type: functional, Rattus norvegicus; how it was run: as §1
# GH4-C1 [12] = test: Tested for its cytotoxic effect on the growth of the cell strain GH4C1 (8 x 10e 4 (F 10+)) at 5 ug/mL dose; assay type: functional, Rattus norvegicus; how it was run: as §1
# GH4-C1 [13] = test: Tested for its cytotoxic effect on the growth of the cell strain GH4C1 (8 x 10e 4 (F 10+)) at 75 ug/mL dose; assay type: functional, Rattus norvegicus; how it was run: as §1
# H4 [14] = test: Tested for its cytotoxic effect on the growth of the cell strain H4 (8 x 10e 3 (MEM)) at 10 ug/mL dose; assay type: functional; how it was run: as §1
# H4 [15] = test: Tested for its cytotoxic effect on the growth of the cell strain H4 (8 x 10e 3 (MEM)) at 2 ug/mL dose; assay type: functional; how it was run: as §1
# H4 [16] = test: Tested for its cytotoxic effect on the growth of the cell strain H4 (8 x 10e 3 (MEM)) at 5 ug/mL dose; assay type: functional; how it was run: as §1
# H4 [17] = test: Tested for its cytotoxic effect on the growth of the cell strain H4 (8 x 10e 3 (MEM)) at 75 ug/mL dose; assay type: functional; how it was run: as §1
# H4 [18] = test: Tested for its reversal effect on growth of H4 cells at 5 ug/mL concentrations of L-aspargine and DL-threo-beta-fluoroaspartate; assay type: functional
# MH1C1 [19] = test: Tested for its cytotoxic effect on the growth of the cell strain MH1C1 (1 x 10e 4 (F 10+)) at 10 ug/mL dose; assay type: functional; how it was run: as §1
# MH1C1 [20] = test: Tested for its cytotoxic effect on the growth of the cell strain MH1C1 (1 x 10e 4 (F 10+)) at 2 ug/mL dose; assay type: functional; how it was run: as §1
# MH1C1 [21] = test: Tested for its cytotoxic effect on the growth of the cell strain MH1C1 (1 x 10e 4 (F 10+)) at 20 ug/mL dose; assay type: functional; how it was run: as §1
# MH1C1 [22] = test: Tested for its cytotoxic effect on the growth of the cell strain MH1C1 (1 x 10e 4 (F 10+)) at 5 ug/mL dose; assay type: functional; how it was run: as §1
# MH1C1 [23] = test: Tested for its cytotoxic effect on the growth of the cell strain MH1C1 (1 x 10e 4 (F 10+)) at 75 ug/mL dose; assay type: functional; how it was run: as §1
# R5 [24] = test: Tested for its cytotoxic effect on the growth of the cell strain R5 (1 x 10e 3 (F 10+)) at 10 ug/mL dose; assay type: functional; how it was run: as §1
# R5 [25] = test: Tested for its cytotoxic effect on the growth of the cell strain R5 (1 x 10e 3 (F 10+)) at 2 ug/mL dose; assay type: functional; how it was run: as §1
# R5 [26] = test: Tested for its cytotoxic effect on the growth of the cell strain R5 (1 x 10e 3 (F 10+)) at 20 ug/mL dose; assay type: functional; how it was run: as §1
# R5 [27] = test: Tested for its cytotoxic effect on the growth of the cell strain R5 (1 x 10e 3 (F 10+)) at 5 ug/mL dose; assay type: functional; how it was run: as §1
# R5 [28] = test: Tested for its cytotoxic effect on the growth of the cell strain R5 (1 x 10e 3 (F 10+)) at 75 ug/mL dose; assay type: functional; how it was run: as §1
# H4 [29] = test: Tested for its cytotoxic effect on the growth of the cell strain H4 (8 x 10e 3 (MEM)) at 20 ug/mL dose; assay type: functional; how it was run: as §1
# 7800C1 cell line [30] = test: Tested for its cytotoxic effect on the growth of the cell strain 7800C1 (1 x 10e 4 (MEM)) at 75 ug/mL dose; assay type: functional, Rattus norvegicus; how it was run: as §1
# GH3 [31] = test: Tested for its cytotoxic effect on the growth of the cell strain GH3 (2 x 10e 4 (F 10+)) at 20 ug/mL dose; assay type: functional, Rattus norvegicus; how it was run: as §1
# H4 [32] = test: Tested for its reversal effect on growth of H4 cells at 330 + 5 ug/mL concentrations of L-aspargine and DL-threo-beta-fluoroaspartate; assay type: functional
# How it was run: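 H4 hepatoma cells seeded at 8×10^3 per 35-mm dish in F 10+ medium. On day 4, the medium was renewed and treatments started, including L-aspartate or L-asparagine. Incubation 72 h, then Lowry total cell protein per dish. Results reported as % of untreated control, mean of duplicate dishes.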
# H4 [33] = test: Tested for its reversal effect on growth of H4 cells at 133 + 5 ug/mL concentrations of L-aspargine and DL-threo-beta-fluoroaspartate; assay type: functional
# How it was run: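 Rat hepatoma H4 cells seeded at 1.4×10^4 per 35-mm dish in MEM+. On day 4, fresh MEM+ was added, with treatments including L-aspartate or L-asparagine. Exposure 66 h, then total cell protein per dish measured by Lowry. Results expressed as % of untreated control protein, mean of duplicate dishes.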
# H4 (Rattus norvegicus) [34] = test: Tested for its reversal effect on growth of H4 cells at 133 ug/mL concentrations of L-aspargine and DL-threo-beta-fluoroaspartate
# H4 (Rattus norvegicus) [35] = test: Tested for its reversal effect on growth of H4 cells at 330 ug/mL concentrations of L-aspargine and DL-threo-beta-fluoroaspartate
# [36] = Distribution of radioactivity derived form [C14]-labeled compound taken up by 7800C1 cells; total uptake; assay type: ADME
# How it was run: (§2)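 7800C₁ cells in 100-mm dishes in MEM⁺; on day 4 medium renewed, and 6 h later ¹⁴C-labeled amino acid added to duplicate dishes for 12 h. Washed cells fractionated with 10% trichloroacetic acid (3 h, 0 °C) into acid-soluble material, then hot 5% acid (82 °C, 30 min) to release nucleic acid, leaving a protein pellet on glass-fiber filter. Scintillation counting; nmol/10⁶ cells, mean of duplicates.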
# [37] = Percent recovery form [C14]-labeled compound taken up by 7800C1 cells; assay type: ADME; details: rat; how it was run: as §2
# GH4-C1 [38] = test: Compound was tested for its uptake by the GH4C1 cells; assay type: functional, Rattus norvegicus
# How it was run: (§3)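 Cells plated in 100-mm dishes in F 10⁺; on day 4 medium replaced with fresh F 10⁺, and 3 h later ¹⁴C-labeled amino acid added to duplicate dishes. 6 h incubation, then monolayer washed in cold 0.9% NaCl, cells scraped off, and radioactivity counted by liquid scintillation. Uptake expressed as nmol/10⁶ cells from cell counts on untreated dishes; mean of duplicates.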
# MH1C1 [39] = test: Compound was tested for its uptake by the MH1C1 cells; assay type: functional; how it was run: as §3
# Jensen sarcoma = test: Compound was tested for its uptake by the Jensen sarcoma cells; assay type: functional, Rattus norvegicus; how it was run: as §3
# H4 (Rattus norvegicus) [40] = test: Compound was tested for its uptake by the H4 cells
# [41] = tested on: 7800C1 (Rattus norvegicus); test: Compound was tested for its uptake by the 7800C1 cells
smiles,measurement,setting,value
NC(C(=O)O)C(F)C(=O)O (racemic),Cell protein,7800C1 cell line [1],10 ug dish-1
same,Cell protein,7800C1 cell line [2],6 ug dish-1
same,Cell protein,7800C1 cell line [3],9 ug dish-1
same,Cell protein,7800C1 cell line [4],249 ug dish-1
same,Cell protein,GH4-C1 [5],126 ug dish-1
same,Cell protein,GH3 [6],104 ug dish-1
same,Cell protein,GH3 [7],69 ug dish-1
same,Cell protein,GH3 [8],23 ug dish-1
same,Cell protein,GH3 [9],61 ug dish-1
same,Cell protein,GH4-C1 [10],96 ug dish-1
same,Cell protein,GH4-C1 [11],36 ug dish-1
same,Cell protein,GH4-C1 [12],98 ug dish-1
same,Cell protein,GH4-C1 [13],126 ug dish-1
same,Cell protein,H4 [14],150 ug dish-1
same,Cell protein,H4 [15],114 ug dish-1
same,Cell protein,H4 [16],9 ug dish-1
same,Cell protein,H4 [17],156 ug dish-1
same,Cell protein in untreated control,H4 [18],0% and 5%
same,Cell protein,MH1C1 [19],159 ug dish-1
same,Cell protein,MH1C1 [20],154 ug dish-1
same,Cell protein,MH1C1 [21],140 ug dish-1
same,Cell protein,MH1C1 [22],167 ug dish-1
same,Cell protein,MH1C1 [23],149 ug dish-1
same,Cell protein,R5 [24],122 ug dish-1
same,Cell protein,R5 [25],128 ug dish-1
same,Cell protein,R5 [26],50 ug dish-1
same,Cell protein,R5 [27],98 ug dish-1
same,Cell protein,R5 [28],90 ug dish-1
same,Cell protein,H4 [29],4 ug dish-1
same,Cell protein,7800C1 cell line [30],229 ug dish-1
same,Cell protein,GH3 [31],22 ug dish-1
NC(=O)C[C@H](N)C(=O)O.NC(C(=O)O)C(F)C(=O)O (racemic),Cell protein in untreated control,H4 [32],17%
same,Cell protein in untreated control,H4 [33],0%
NC(=O)C[C@H](N)C(=O)O [ASPARAGINE],Cell protein in untreated control,H4 (Rattus norvegicus) [34],103%
same,Cell protein in untreated control,H4 (Rattus norvegicus) [35],100%
N[C@@H](CC(=O)O)C(=O)O [ASPARTIC ACID],Activity,[36],21 nM (10e6*cells)-1
same,Recovery,[37],83%
same,Activity,GH4-C1 [38],1.1 nM (10e6*cells)-1
same,Activity,MH1C1 [39],0.5 nM (10e6*cells)-1
same,Activity,Jensen sarcoma,0.4 nM (10e6*cells)-1
same,Activity,H4 (Rattus norvegicus) [40],23.4 nM (10e6*cells)-1
same,Activity,[41],13.2 nM (10e6*cells)-1
same,Cell protein in untreated control,H4 (Rattus norvegicus) [34],115%
same,Cell protein in untreated control,H4 (Rattus norvegicus) [35],77%
